Results collected from several papers.
Each line is one published result; the experiments were not run side by side.

Compound | test system | conditions | Cmax
CC(=O)O[C@@]12CO[C@@H]1C[C@H](O)[C@@]1(C)C(=O)[C@H](O)C3=C(C)[C@@H](OC(=O)[C@H](O)[C@@H](NC(=O)OC(C)(C)C)c4ccccc4)C[C@@](O)([C@@H](OC(=O)c4ccccc4)[C@H]21)C3(C)C | male Kunming mouse, plasma | oral, 20 mg/kg | 4.1 ng/mL
O=C(ONc1nc2nonc2nc1Nc1ccccc1F)c1ccc(OC(F)(F)F)cc1 | male C57BL/6 mouse, plasma | oral, 10 mg/kg | 1.9 nM
Cc1c(C(=O)O)ccc2c3n(nc12)[C@@H]1[C@H](C3)N(CC2CC2)[C@@]2(C(=O)Nc3cc(Cl)ccc32)[C@H]1c1cccc(Cl)c1F | female mouse, plasma | oral, 5 mg/kg | 7400 nM
O=C(COc1ccc(N2C(=O)[C@@H]3[C@@H]4C=C[C@@H]([C@H]5C[C@@H]45)[C@@H]3C2=O)cc1)c1cc(Cl)cc(Cl)c1 | mouse, brain | oral, 20 mg/kg | 5000 nM
O=C1CCN2C(=O)c3ccccc3C2C(=O)Nc2ccccc21 (centres unmarked) | male Swiss mouse, plasma | oral, 100 mg/kg | 617 nM
Nc1ncn([C@H]2C[C@H](O)[C@@H](CO)O2)c(=O)n1 | female C57BL/6 mouse, plasma | oral, 0.4 mg/kg | 118 ng/mL
C=CS(=O)(=O)c1ccc(Nc2nc(OCC3CCCCC3)c3nc[nH]c3n2)cc1 | male BALB/c mouse, plasma | intraperitoneal, 20 mg/kg, single dose | 190 ng/mL
CCN1CCN(Cc2ccc(NC(=O)c3ccc(C)c(NC(=O)c4cncc(-c5cccs5)c4)c3)cc2C(F)(F)F)CC1 | mouse, plasma | intraperitoneal, 10 mg/kg, single dose | 488 ng/mL
